In ChEMBL document CHEMBL1687883, “Dinoxin B, a withanolide from Datura inoxia leaves with specific cytotoxic activities” (J Nat Prod, 2011):

Key:
[1] = test system: MCF7; experiment: Cytotoxicity against human MCF7 cells after 48 hrs by CellTiterGlo luminescent assay; type: functional, cell-based; conditions: MCF7, 48 h
Procedure, shortened: (§1)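 Cells (5000-15 000 per well) were plated and left to adhere for 24 h in standard growth medium under ATCC-recommended conditions. The medium was then replaced and the compound added across varying doses, with DMSO in the final medium. Viability was read by ATP-dependent CellTiter-Glo luminescence, and IC50 values were derived from the dose series.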

[2] = test system: MDA-MB-468; experiment: Cytotoxicity against human MDA-MB-468 cells after 48 hrs by CellTiterGlo luminescent assay; type: functional, cell-based; conditions: MDA-MB-468, 48 h; procedure, shortened: as §1
[3] = test system: T47D; experiment: Cytotoxicity against human T47D cells after 48 hrs by CellTiterGlo luminescent assay; type: functional, cell-based; procedure, shortened: as §1
[4] = test system: MDA-MB-453; experiment: Cytotoxicity against human MDA-MB-453 cells after 48 hrs by CellTiterGlo luminescent assay; type: functional, cell-based; conditions: MDA-MB-453, 48 h; procedure, shortened: as §1
[5] = test system: MDA-MB-231; experiment: Cytotoxicity against human MDA-MB-231 cells after 48 hrs by CellTiterGlo luminescent assay; type: functional, cell-based; conditions: MDA-MB-231, 48 h; procedure, shortened: as §1
[6] = Cytotoxicity against human Hs 578T cells after 48 hrs by CellTiterGlo luminescent assay; type: functional, cell-based; procedure, shortened: as §1
[7] = test system: COLO 205; experiment: Cytotoxicity against human COLO205 cells after 48 hrs by CellTiterGlo luminescent assay; type: functional, cell-based; conditions: COLO 205, 48 h; procedure, shortened: as §1
[8] = test system: HCT-116; experiment: Cytotoxicity against human HCT116 cells after 48 hrs by CellTiterGlo luminescent assay; type: functional, cell-based; conditions: HCT-116, 48 h; procedure, shortened: as §1
[9] = test system: SW48; experiment: Cytotoxicity against human SW48 cells after 48 hrs by CellTiterGlo luminescent assay; type: functional, cell-based; conditions: SW48, 48 h; procedure, shortened: as §1
[10] = test system: RKO; experiment: Cytotoxicity against human RKO cells after 48 hrs by CellTiterGlo luminescent assay; type: functional, cell-based; procedure, shortened: as §1
[11] = test system: A549; experiment: Cytotoxicity against human A549 cells after 48 hrs by CellTiterGlo luminescent assay; type: functional, cell-based; conditions: A549, 48 h; procedure, shortened: as §1
[12] = test system: A-427; experiment: Cytotoxicity against human A427 cells after 48 hrs by CellTiterGlo luminescent assay; type: functional, cell-based; conditions: A-427, 48 h; procedure, shortened: as §1
[13] = test system: HepG2; experiment: Cytotoxicity against human HepG2 cells after 48 hrs by CellTiterGlo luminescent assay; type: functional, cell-based; conditions: HepG2, 48 h; procedure, shortened: as §1
[14] = test system: Huh-7; experiment: Cytotoxicity against human HuH7 cells after 48 hrs by CellTiterGlo luminescent assay; type: functional, cell-based; conditions: Huh-7, 48 h; procedure, shortened: as §1
[15] = Cytotoxicity against human Hep3B cells after 48 hrs by CellTiterGlo luminescent assay; type: functional, cell-based, Hep 3B2; procedure, shortened: as §1
[16] = Cytotoxicity against human NHF177 cells after 48 hrs by CellTiterGlo luminescent assay; type: cell-based; conditions: NHF177, 48 h; procedure, shortened: as §1
[17] = test system: HUVEC; experiment: Cytotoxicity against human HUVEC cells after 48 hrs by CellTiterGlo luminescent assay; type: cell-based; procedure, shortened: as §1
[18] = test system: SK-MEL-28; experiment: Cytotoxicity against human SK-MEL-28 cells after 48 hrs by CellTiterGlo luminescent assay; type: functional, cell-based; conditions: SK-MEL-28, 48 h; procedure, shortened: as §1
[19] = test system: SK-MEL-5; experiment: Cytotoxicity against human SK-MEL-5 cells after 48 hrs by CellTiterGlo luminescent assay; type: functional, cell-based; conditions: SK-MEL-5, 48 h; procedure, shortened: as §1
[20] = test system: UACC-62; experiment: Cytotoxicity against human UACC62 cells after 48 hrs by CellTiterGlo luminescent assay; type: functional, cell-based; conditions: UACC-62, 48 h; procedure, shortened: as §1
[21] = test system: SK-MEL-2; experiment: Cytotoxicity against human SK-MEL-2 cells after 48 hrs by CellTiterGlo luminescent assay; type: functional, cell-based; conditions: SK-MEL-2, 48 h; procedure, shortened: as §1
[22] = test system: OVCAR-3; experiment: Cytotoxicity against human OVCAR3 cells after 48 hrs by CellTiterGlo luminescent assay; type: functional, cell-based; conditions: OVCAR-3, 48 h; procedure, shortened: as §1
[23] = Cytotoxicity against rat IEC-6 cells after 48 hrs by CellTiterGlo luminescent assay; type: cell-based; conditions: IEC-6, 48 h; procedure, shortened: as §1

CC1=C(CO)C(=O)O[C@@H]([C@@H](CO)[C@H]2CC[C@H]3[C@@H]4CC=C5CC=CC(=O)[C@]5(C)[C@H]4C[C@@H](O)[C@]23C)C1
IC50 [1]: 870 nM
IC50 [2]: 750 nM
IC50 [3]: 990 nM

CC1=C(CO[C@@H]2O[C@H](CO)[C@@H](O)[C@H](O)[C@H]2O)C(=O)O[C@@H]([C@@H](CO)[C@H]2CC[C@H]3[C@@H]4CC=C5CC=CC(=O)[C@]5(C)[C@H]4C[C@@H](O)[C@]23C)C1 [DINOXIN B]
IC50 [4]: 3000 nM
IC50 [5]: 1000 nM
IC50 [1]: 610 nM
IC50 [2]: 580 nM
IC50 [6]: 440 nM
IC50 [3]: 220 nM
IC50 [7]: 2200 nM
IC50 [8]: 1000 nM
IC50 [9]: 580 nM
IC50 [10]: 360 nM
IC50 [11]: 3.4 µM
IC50 [12]: 870 nM
IC50 [13]: 1500 nM
IC50 [14]: 1500 nM
IC50 [15]: 670 nM
IC50 [16]: 1230 nM
IC50 [17]: 740 nM
IC50 [18]: 2300 nM
IC50 [19]: 1400 nM
IC50 [20]: 500 nM
IC50 [21]: 360 nM
IC50 [22]: 3.2 µM
IC50 [23]: 3.3 µM
